Experiments:
[1] = biological target: T1, Prostaglandin G/H synthase 1 (Rattus norvegicus) (UniProt Q63921); assay: Percent inhibition against cyclooxygenase-1 at 100 uM in rat blood
T1 sequence (whole entry): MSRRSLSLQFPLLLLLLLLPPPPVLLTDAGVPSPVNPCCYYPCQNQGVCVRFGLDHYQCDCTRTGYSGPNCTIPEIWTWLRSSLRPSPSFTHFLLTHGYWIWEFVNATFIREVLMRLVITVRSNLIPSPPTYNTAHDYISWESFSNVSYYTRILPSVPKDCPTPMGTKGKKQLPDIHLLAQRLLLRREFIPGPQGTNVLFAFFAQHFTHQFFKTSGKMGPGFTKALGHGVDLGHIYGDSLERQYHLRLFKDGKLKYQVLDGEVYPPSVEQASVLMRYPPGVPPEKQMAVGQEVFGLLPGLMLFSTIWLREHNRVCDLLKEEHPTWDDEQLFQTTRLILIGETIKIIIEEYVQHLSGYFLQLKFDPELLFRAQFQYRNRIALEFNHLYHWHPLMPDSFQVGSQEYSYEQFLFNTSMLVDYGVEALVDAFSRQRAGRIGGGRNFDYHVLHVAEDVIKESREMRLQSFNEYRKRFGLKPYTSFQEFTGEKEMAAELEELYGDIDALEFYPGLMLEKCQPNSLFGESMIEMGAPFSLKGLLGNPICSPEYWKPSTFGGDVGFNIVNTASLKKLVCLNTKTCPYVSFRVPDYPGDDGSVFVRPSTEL
In short: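 Fresh rat whole blood preincubated 1 h at 37 °C with compound (100 μM) or DMSO (0.3% final). Stimulated 30 min with A23187 calcium ionophore; plasma thromboxane B2 measured by radioimmunoassay.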

[2] = biological target: T2, Amyloid-beta precursor protein (Homo sapiens, UniProt P05067); assay: Inhibitory concentration against beta-amyloid-42 (Abeta42) secretion was evaluated in human neuroglioma cells (H4-APP695NL); type: functional, cell-based
In short: (§1)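 H4-APP695NL human neuroglioma cells (APP695 Swedish K595N/M596L) seeded at 2 × 10^5/well and grown 24 h to confluence. Increasing compound concentrations added overnight; DMSO 1% as vehicle. Supernatant Aβ42 or Aβ40 measured by electrochemiluminescence immunoassay: biotinylated 4G8 plus C-terminus-specific rabbit antibodies, captured on streptavidin beads.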
Target sequence in this assay (P05067 18-770 limits assumed): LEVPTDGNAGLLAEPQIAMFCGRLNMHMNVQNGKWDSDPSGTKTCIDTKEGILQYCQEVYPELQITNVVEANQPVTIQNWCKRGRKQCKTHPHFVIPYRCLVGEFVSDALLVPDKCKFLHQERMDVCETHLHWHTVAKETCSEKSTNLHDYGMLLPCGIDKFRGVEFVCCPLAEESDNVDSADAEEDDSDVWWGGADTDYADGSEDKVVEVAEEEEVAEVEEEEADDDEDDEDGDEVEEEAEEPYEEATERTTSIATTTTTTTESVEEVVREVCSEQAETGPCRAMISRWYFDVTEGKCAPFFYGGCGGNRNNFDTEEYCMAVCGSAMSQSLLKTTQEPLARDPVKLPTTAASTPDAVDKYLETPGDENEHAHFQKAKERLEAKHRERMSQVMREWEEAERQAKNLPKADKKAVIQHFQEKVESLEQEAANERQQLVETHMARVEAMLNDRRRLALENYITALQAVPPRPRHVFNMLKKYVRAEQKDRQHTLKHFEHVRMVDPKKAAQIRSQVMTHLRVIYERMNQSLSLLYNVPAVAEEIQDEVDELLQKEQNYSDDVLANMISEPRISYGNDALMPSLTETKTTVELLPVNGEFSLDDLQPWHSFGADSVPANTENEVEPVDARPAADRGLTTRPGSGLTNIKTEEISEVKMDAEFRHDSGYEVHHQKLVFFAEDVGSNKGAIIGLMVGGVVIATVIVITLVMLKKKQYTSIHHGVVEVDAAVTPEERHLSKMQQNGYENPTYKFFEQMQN

[3] = biological target: T2, Amyloid-beta precursor protein; settings: at 100 µM
Target sequence in this assay (P05067 whole entry): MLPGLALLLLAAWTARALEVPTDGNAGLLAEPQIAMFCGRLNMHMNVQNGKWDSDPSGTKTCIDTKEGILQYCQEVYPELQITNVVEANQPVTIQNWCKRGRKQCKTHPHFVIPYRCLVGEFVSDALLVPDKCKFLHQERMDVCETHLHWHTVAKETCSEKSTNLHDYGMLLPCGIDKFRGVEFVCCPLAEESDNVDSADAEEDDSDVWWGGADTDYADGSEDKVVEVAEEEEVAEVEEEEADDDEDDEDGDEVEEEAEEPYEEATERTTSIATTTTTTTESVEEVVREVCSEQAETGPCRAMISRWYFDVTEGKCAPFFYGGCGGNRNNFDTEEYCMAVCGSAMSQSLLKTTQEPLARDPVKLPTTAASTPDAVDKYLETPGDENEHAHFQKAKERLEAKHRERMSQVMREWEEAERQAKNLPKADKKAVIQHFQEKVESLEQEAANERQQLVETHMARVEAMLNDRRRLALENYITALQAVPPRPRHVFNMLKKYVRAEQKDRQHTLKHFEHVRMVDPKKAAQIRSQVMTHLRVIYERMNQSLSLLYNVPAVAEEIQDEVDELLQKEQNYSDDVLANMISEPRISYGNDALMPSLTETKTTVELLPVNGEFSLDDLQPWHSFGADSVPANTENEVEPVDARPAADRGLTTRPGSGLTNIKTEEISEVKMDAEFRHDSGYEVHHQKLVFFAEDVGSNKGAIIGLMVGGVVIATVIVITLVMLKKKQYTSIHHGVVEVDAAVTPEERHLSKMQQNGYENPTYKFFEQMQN

[4] = test system: Caco-2; assay: Permeability in the Caco-2 cell; high absorption; type: ADME, cell-based; settings: human
In short: (§2)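 Caco-2 monolayers on polycarbonate Transwell inserts, 2 h at 37 °C. Apical and basolateral solutions analysed by LC-MS/MS (SRM). Papp = Cb·Vb/(C0·A·t).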

[5] = biological target: T3, Cytochrome P450 2C19 (Homo sapiens, UniProt P33261); assay: Compound dissolved in DMSO was tested for interaction with baculovirus-insect cells expressing human cytochrome P450 at 100 uM; type: ADME
In short: (§3)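 Microsomes from baculovirus-insect cells expressing human CYP1A2, 2C9, 2C19, 2D6 or 3A4. Compound serially diluted with an NADPH-regenerating mix (16.3 μM NADP+, 0.83 mM glucose-6-phosphate, 0.83 mM MgCl2, 0.4 U/mL G6PDH). Pre-warmed 10 min at 37 °C, then isoform-specific substrate added in 0.35 M potassium phosphate pH 7.4. Fluorometric read-out; IC50 by nonlinear regression.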

[6] = Maximal concentration in rats after 2.5 mg/kg oral dose; type: ADME, organism-based; parameters: dose 2.5 mg/kg, route oral; settings: rat, in vivo
[7] = Elimination phase half-life after administration to rats at a dose of 2.5 mg/kg orally; type: ADME, organism-based; parameters: dose 2.5 mg/kg, route oral; settings: rat, in vivo, po
[8] = biological target: T2, Amyloid-beta precursor protein; assay: Inhibition of A beta 40 peptide 100 um
Target sequence in this assay (P05067 whole entry): as above

[9] = Maximal concentration in rats after 0.5 mg/kg intravenous dose; type: ADME, organism-based; parameters: dose 0.5 mg/kg, route intravenous; settings: rat, in vivo
[10] = Concentration ratio in cerebrospinal fluid and plasma; settings: rat
[11] = biological target: T3, Cytochrome P450 2C19; assay: Interaction with human cytochrome P450 isoform 2C19 expressed in baculovirus-insect cells; type: ADME; in short: as §3
[12] = Total body clearance after administration to rats at a dose of 0.5 mg/kg intravenously; type: ADME, organism-based; parameters: dose 0.5 mg/kg, route intravenous; settings: rat, in vivo, iv
[13] = Area under curve after administration to rats at adose of 2.5 mg/kg orally; type: ADME, organism-based; parameters: dose 2.5 mg/kg, route oral; settings: rat, in vivo, po
[14] = Area under curve after administration to rats at adose of 0.5 mg/kg intravenously; type: ADME, organism-based; parameters: dose 0.5 mg/kg, route intravenous; settings: rat, in vivo, iv
[15] = Absolute oral bioavailability after administration to rats at a dose of 2.5 mg/kg orally; settings: rat, in vivo
[16] = Maximum time corresponding to maximum concentration after administration to rats at a dose of 2.5 mg/kg orally; type: ADME, organism-based; parameters: dose 2.5 mg/kg, route oral; settings: rat, in vivo, po
[17] = Elimination phase half-life after administration to rats at a dose of 0.5 mg/kg intravenously; type: ADME, organism-based; parameters: dose 0.5 mg/kg, route intravenous; settings: rat, in vivo, iv
[18] = In vivo steady state metabolic clearance of the compound; settings: rat
[19] = Maximum time corresponding to maximum concentration after administration to rats at a dose of 0.5 mg/kg intravenously; type: ADME, organism-based; parameters: dose 0.5 mg/kg, route intravenous; settings: rat, in vivo, iv
[20] = Maximum time corresponding to maximum concentration after administration to rats at a dose of 1.5 mg/kg intravenously; type: ADME, organism-based; parameters: dose 1.5 mg/kg, route intravenous; settings: rat, in vivo, iv
[21] = Area under curve after administration to rats at adose of 1.5 mg/kg intravenously; type: ADME, organism-based; parameters: dose 1.5 mg/kg, route intravenous; settings: rat, in vivo, iv
[22] = Maximum time corresponding to maximum concentration after administration to rats at a dose of 7.6 mg/kg orally; type: ADME, organism-based; parameters: dose 7.6 mg/kg, route oral; settings: rat, in vivo, po
[23] = biological target: T4, Prostaglandin G/H synthase 1 (Rattus norvegicus, UniProt Q63921); assay: Concentration required to inhibit cyclooxygenase-1 in rat blood
T4 sequence (Q63921 whole entry): T1 sequence (whole entry)
In short: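 Fresh rat whole blood was preincubated 1 h at 37 °C with compound (100 μM or a concentration series; DMSO 0.3% final). It was then stimulated 30 min with the Ca²⁺ ionophore A23187. Thromboxane B2 in the plasma was measured by radioimmunoassay.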

[24] = Intestinal drug absorption was estimated in vitro using human colon adenocarcinoma (Caco-2) cell monolayers; type: ADME; in short: as §2
[25] = Absolute oral bioavailability after administration to rats at a dose of 7.6 mg/kg orally; type: ADME, organism-based; settings: rat, in vivo
[26] = Area under curve after administration to rats at a dose of 7.6 mg/kg orally; type: ADME, organism-based; parameters: dose 7.6 mg/kg, route oral; settings: rat, in vivo, po
[27] = Maximal concentration in rats after 1.5 mg/kg intravenous dose; type: ADME, organism-based; parameters: dose 1.5 mg/kg, route intravenous; settings: rat, in vivo
[28] = biological target: T3, Cytochrome P450 2C19; assay: Compound was tested for interaction with baculovirus-insect cells expressing human cytochrome P450; No interactions at 100 uM; type: ADME
[29] = Maximal concentration in rats after 7.6 mg/kg oral dose; type: ADME, organism-based; parameters: dose 7.6 mg/kg, route oral; settings: rat, in vivo
[30] = Elimination phase half-life after administration to rats at a dose of 1.5 mg/kg intravenously; type: ADME, organism-based; parameters: dose 1.5 mg/kg, route intravenous; settings: rat, in vivo, iv
[31] = Total body clearance after administration to rats at a dose of 1.5 mg/kg intravenously; type: ADME, organism-based; parameters: dose 1.5 mg/kg, route intravenous; settings: rat, in vivo, iv
[32] = Elimination phase half-life after administration to rats at a dose of 7.6 mg/kg orally; type: ADME, organism-based; parameters: dose 7.6 mg/kg, route oral; settings: rat, in vivo, po
[33] = biological target: Cytochrome P450 2D6 (Homo sapiens, UniProt P10635); assay: (§4) Interaction with human cytochrome P450 isoform 2D6 expressed in baculovirus-insect cells at 100 uM; type: ADME; in short: as §3
[34] = biological target: CYP2D6 (Homo sapiens, UniProt P10635); assay: as §4; type: ADME; in short: as §3
[35] = biological target: T5, CYP1A2 (Homo sapiens, UniProt P05177); assay: Interaction with human cytochrome P450 isoform 1A2 expressed in baculovirus-insect cells at 100 uM; type: ADME; in short: as §3
T5 sequence (P05177 whole entry): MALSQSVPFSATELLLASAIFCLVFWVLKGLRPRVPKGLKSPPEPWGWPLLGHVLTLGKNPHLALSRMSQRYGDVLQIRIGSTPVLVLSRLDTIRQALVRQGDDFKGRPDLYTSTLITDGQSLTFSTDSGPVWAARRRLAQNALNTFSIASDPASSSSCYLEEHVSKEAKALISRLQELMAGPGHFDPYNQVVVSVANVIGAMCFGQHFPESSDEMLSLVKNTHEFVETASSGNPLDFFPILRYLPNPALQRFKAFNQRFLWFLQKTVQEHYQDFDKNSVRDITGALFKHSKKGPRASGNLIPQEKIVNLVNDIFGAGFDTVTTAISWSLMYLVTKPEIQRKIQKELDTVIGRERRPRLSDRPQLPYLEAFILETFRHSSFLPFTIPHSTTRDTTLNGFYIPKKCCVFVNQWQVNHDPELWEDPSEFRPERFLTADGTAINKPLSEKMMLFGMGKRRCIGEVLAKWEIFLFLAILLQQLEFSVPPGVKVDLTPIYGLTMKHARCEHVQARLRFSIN

[36] = Intestinal drug absorption was estimated in vitro using human colon adenocarcinoma (Caco-2) cell monolayers; Range is 10-50 nm/s; type: ADME; in short: as §2
[37] = biological target: T2, Amyloid-beta precursor protein; assay: Concentration required to inhibit A beta 40 peptide; in short: as §1
Target sequence in this assay (P05067 whole entry): as the sequence (P05067 whole entry) above

[38] = biological target: CYP2C19 (Homo sapiens, UniProt P33261); assay: Interaction with human cytochrome P450 isoform 2C19 expressed in baculovirus-insect cells at 100 uM; type: ADME; in short: as §3
[39] = Absolute oral bioavailability after administration to rats at a dose of 2.5 mg/kg orally; settings: rat, in vivo; remark: listed apart in the source
[40] = Total body clearance after administration to rats at a dose of 0.5 mg/kg intravenously; settings: rat, in vivo, iv
[41] = Area under curve after administration to rats at a dose of 0.5 mg/kg intravenously; type: ADME, organism-based; parameters: dose 0.5 mg/kg, route intravenous; settings: rat, in vivo, iv
[42] = biological target: Cytochrome P450 2C9 (Homo sapiens, UniProt P11712); assay: Interaction with human cytochrome P450 isoform 2C9 expressed in baculovirus-insect cells; type: ADME; in short: as §3
[43] = Area under curve after administration to rats at a dose of 2.5 mg/kg orally; type: ADME, organism-based; parameters: dose 2.5 mg/kg, route oral; settings: rat, in vivo, po

T3 sequence (P33261 whole entry, canonical isoform): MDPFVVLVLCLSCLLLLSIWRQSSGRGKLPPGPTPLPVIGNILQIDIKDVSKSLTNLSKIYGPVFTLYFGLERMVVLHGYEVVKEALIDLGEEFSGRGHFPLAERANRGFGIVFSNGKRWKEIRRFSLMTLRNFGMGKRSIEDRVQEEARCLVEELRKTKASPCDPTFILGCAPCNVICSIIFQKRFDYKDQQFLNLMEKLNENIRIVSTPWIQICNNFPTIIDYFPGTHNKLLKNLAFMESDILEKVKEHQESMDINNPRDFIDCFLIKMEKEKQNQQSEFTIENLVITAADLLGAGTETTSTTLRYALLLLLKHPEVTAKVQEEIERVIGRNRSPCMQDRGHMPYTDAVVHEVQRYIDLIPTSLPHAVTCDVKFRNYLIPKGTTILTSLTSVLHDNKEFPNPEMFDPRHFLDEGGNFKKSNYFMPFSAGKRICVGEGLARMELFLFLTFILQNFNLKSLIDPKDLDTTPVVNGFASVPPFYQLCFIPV
Sequence of CYP2C19 (P33261 whole entry, canonical isoform): as above
Sequence of CYP2D6 (P10635 whole entry, canonical isoform): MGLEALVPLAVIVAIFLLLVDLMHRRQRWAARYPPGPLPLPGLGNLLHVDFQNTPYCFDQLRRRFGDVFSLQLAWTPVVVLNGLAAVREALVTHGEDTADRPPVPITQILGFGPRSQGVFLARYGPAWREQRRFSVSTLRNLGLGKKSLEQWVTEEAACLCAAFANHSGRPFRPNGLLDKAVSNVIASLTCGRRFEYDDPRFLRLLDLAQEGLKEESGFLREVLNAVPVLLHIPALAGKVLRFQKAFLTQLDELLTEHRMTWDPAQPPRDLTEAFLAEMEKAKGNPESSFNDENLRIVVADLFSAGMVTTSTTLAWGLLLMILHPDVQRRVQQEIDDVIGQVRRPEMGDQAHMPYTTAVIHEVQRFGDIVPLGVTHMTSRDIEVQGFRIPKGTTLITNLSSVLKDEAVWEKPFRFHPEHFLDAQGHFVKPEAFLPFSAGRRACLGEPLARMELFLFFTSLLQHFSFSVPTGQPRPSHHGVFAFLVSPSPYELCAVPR
Sequence of Cytochrome P450 2D6 (P10635 whole entry, canonical isoform): as above
Sequence of Cytochrome P450 2C9 (P11712 whole entry, canonical isoform): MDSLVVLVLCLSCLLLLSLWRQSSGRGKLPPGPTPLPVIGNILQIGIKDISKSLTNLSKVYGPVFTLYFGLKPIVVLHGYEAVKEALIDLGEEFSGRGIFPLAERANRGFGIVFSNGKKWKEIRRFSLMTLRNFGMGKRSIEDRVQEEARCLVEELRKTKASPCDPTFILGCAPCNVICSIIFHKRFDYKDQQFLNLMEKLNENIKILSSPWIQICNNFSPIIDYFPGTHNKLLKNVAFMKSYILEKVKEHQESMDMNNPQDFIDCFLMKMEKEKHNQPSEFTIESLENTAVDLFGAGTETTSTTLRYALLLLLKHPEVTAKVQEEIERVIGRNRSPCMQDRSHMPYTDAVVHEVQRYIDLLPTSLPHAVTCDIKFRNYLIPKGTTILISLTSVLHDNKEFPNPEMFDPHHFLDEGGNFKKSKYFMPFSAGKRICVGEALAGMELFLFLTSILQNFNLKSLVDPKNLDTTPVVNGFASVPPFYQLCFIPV

CC(C(=O)O)c1ccc(-c2ccc(C(F)(F)F)cc2)c(F)c1 (stereo not given)
inhibition [1]: 40% | IC50 [2]: 129 µM | inhibition [3]: 60% | Absoption [4]: High | Inhibition [5]: No interactions

O=C(O)C1(c2ccc(-c3ccc(C(F)(F)F)cc3)c(F)c2)CC1
inhibition [1]: < 1% | Cmax [6]: 54900 ng/mL | half-life [7]: 32.8 h | Inhibition [8]: 22% | Cmax [9]: 14400 ng/mL | IC50 [2]: 111 µM | Ratio [10]: 1.8% | inhibition [3]: 55% | IC50 [11]: 71 µM | Clearance [12]: 0.9 mL/h/kg | AUC [13]: 2613 µg/h/mL | Absoption [4]: High | AUC [14]: 575 µg/h/mL | bioavailability [15]: 90.9% | Tmax [16]: 4 h | half-life [17]: 36.2 h | Clearance [18]: 0.52 mL/h | Tmax [19]: 4.8 min

CC(C(=O)O)c1ccc(-c2ccccc2)c(F)c1 (stereo not given) [FLURBIPROFEN]
Tmax [20]: 0.3 h | AUC [21]: 78 µg/h/mL | Tmax [22]: 0.5 h | IC50 [23]: 0.17 µM | IC50 [2]: 305 µM | Papp [24]: > 5 ×10⁻⁶ cm/s | bioavailability [25]: 78.3% | AUC [26]: 311 µg/h/mL | inhibition [3]: 30% | Cmax [27]: 9100 ng/mL | Inhibition [28]: No interactions | Cmax [29]: 49100 ng/mL | half-life [30]: 5.1 h | Clearance [31]: 19.1 mL/h/kg | half-life [32]: 4.9 h | Clearance [18]: 13.9 mL/h

CC(C(=O)O)c1ccc(-c2ccc(C3CCCCC3)cc2)c(F)c1 (stereo not given)
Inhibition [33]: > 50% | inhibition at 100 µM [34]: > 50% | inhibition at 100 µM [35]: > 50% | inhibition [1]: 18% | IC50 [2]: 21 µM | Ratio [10]: 1.5% | inhibition [3]: 79% | Papp [36]: 5 ×10⁻⁶ cm/s | IC50 [37]: 46 µM | inhibition at 100 µM [38]: > 50% | Clearance [18]: 174 mL/h

O=C(O)C1(c2ccc(-c3ccc(Cl)c(Cl)c3)c(F)c2)CC1
bioavailability [39]: 50.2% | inhibition [1]: < 1% | Cmax [6]: 16200 ng/mL | T1/2 [7]: 20.7 h | half-life [7]: 20.7 h | Cmax [9]: 6100 ng/mL | IC50 [2]: 41 µM | inhibition [3]: 79% | IC50 [11]: 25 µM | Clearance [40]: 2.9 mL/h/kg | AUC [41]: 173 µg/h/mL | Absorption [4]: High | IC50 [42]: 38 µM | AUC [43]: 435 µg/h/mL | Clearance [18]: 1.5 mL/h

From ChEMBL document CHEMBL1141070, “Synthesis and biological activity of flurbiprofen analogues as selective inhibitors of beta-amyloid(1)(-)(42) secretion” (J Med Chem, 2005)
